Source: PubChem (Johns Hopkins Ion Channel Center)
KCNQ1 block: inhibitors of human KCNQ1 potassium channel | B-score at 10 µM | P51787 | CHO-K1 KCNQ1, FluxOR thallium flux fluorescence; active compounds read high | actives 1.3% (n = 310,000) | AID 2642;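 active = compounds whose thallium flux B-score, printed positive for inhibition, exceeds three library SD while starting fluorescence stays within three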;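 also: channel opened by potassium depolarization with thallium stimulus after 20 min compound exposure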
Target sequence (P51787 whole entry, looked up): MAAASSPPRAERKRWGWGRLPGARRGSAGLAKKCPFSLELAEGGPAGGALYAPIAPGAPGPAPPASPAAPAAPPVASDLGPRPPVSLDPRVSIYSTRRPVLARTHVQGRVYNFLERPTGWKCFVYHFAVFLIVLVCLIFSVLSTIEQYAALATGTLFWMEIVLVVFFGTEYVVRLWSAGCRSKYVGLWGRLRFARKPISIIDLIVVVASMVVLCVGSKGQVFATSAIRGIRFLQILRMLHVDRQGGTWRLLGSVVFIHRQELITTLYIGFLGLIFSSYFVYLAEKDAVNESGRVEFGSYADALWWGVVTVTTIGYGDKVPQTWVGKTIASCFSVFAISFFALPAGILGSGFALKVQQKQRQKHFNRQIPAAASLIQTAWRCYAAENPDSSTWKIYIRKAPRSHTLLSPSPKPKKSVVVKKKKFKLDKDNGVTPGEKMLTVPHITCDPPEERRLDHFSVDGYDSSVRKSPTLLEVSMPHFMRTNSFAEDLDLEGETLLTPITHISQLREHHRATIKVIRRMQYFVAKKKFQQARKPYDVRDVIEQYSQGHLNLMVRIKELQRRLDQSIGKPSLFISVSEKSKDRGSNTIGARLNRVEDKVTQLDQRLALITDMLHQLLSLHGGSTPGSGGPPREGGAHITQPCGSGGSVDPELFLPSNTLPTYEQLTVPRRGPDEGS
hERG rescue: shields human hERG channel from block by proarrhythmic agents | Q12809 | actives 0.51% (n = 310,000) | CHO-hERG, FluxOR thallium flux, dofetilide IC70 present | activation (rescue from dofetilide block), less the hit threshold, % at 10 µM | AID 1511;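 active = activation above the mean of controls blocked by dofetilide plus 5 SD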;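 also: thallium influx through hERG after potassium depolarization seen as dye fluorescence rise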
Kir21 block: Kir2.1 (mouse) channel inhibition. P35561. HEK293-Kir2.1, FluxOR thallium flux fluorescence; active compounds read low. B-score at 10 µM. actives 0.85% (n = 310,000). AID 1672;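 active = fluorescence ratio B-score at or below minus 3 SD of library scores, with starting-brightness B-score within 2 SD, cut at about -4.2 in these data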;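 also: channel flux triggered by added potassium and thallium sulfate stimulus; B-score of peak minus minimum fluorescence over baseline after thallium stimulus; more negative B-score means stronger Kir2.1 block with less thallium influx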
KCNK9 block: inhibitors of human KCNK9 two-pore domain potassium channel | AID 488922 | actives 1.2% (n = 310,000) | HEK293 KCNK9, FluxOR thallium flux fluorescence; active compounds read low | B-score at 10 µM | Q9NPC2;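 active = ratio B-score over 3 SD below the library mean, with starting fluorescence within 5 SD of its mean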;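 also: negative B-score means less thallium flux so channel inhibition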
KCNQ1 act: human KCNQ1 channel potentiation or activation; AID 2648; actives 0.35% (n = 310,000); CHO-K1 KCNQ1, thallium flux FluxOR fluorescence; active compounds read high; B-score at 10 µM;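 active = fluorescence ratio B-score, a plate-corrected score, at least three library SD, with initial intensity B-score within 5 SD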
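System: CHO-K1 cells stably expressing KCNQ1 / Medium: assay buffer for compound exposure, DMSO matched across wells / Reagent: thallium- and potassium-containing depolarizing buffer / Compound: one concentration, matched DMSO / Incubation: 20 min compound pretreatment at room temperature / Measured by: kinetic FluxOR fluorescence, 10 s baseline plus 110 s post-stimulus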
KCNK3 block: human KCNK3 channel inhibition, primary screen | CHO-KCNK3 thallium flux, FluxOR fluorescence; active compounds read low | B-score at 10 µM | actives 0.84% (n = 340,000) | AID 602410;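 active = B-score under library mean minus 4 SD, starting fluorescence ratio at most library mean plus 5 SD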;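 also: more negative B-score means stronger inhibition of thallium flux through KCNK3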
KCNQ1 inh valid: human KCNQ1 channel inhibition, validation assay; KCNQ1 cell line, FluxOR thallium flux fluorescence; actives 93% (n = 1,600); AID 588353; inhibition, % at 10 µM; shares compounds with KCNQ1 block;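 active = primary screen active, with duplicate mean exceeding buffer control mean plus 3 SD of buffer wells, cut at about 28% in these data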;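 also: 0% = buffer control ratio and 100% = XE991 inhibitor control ratio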
CHO Tl flux: counter-screen for KCNQ1 inhibitors: effect in parental CHO cells; actives 21% (n = 1,600); parental CHO-K1, FluxOR thallium flux fluorescence ratio; active compounds read low; zero means no signal rise above baseline; shares compounds with KCNQ1 block; fluorescence ratio (Tl flux) at 10 µM; AID 588366;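 active = mean of duplicate thallium-flux fluorescence ratios in parental host cells more than 5 SD below the buffer control mean, cut at about 0.38 in these data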;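 also: ratio is peak minus minimum fluorescence divided by baseline fluorescence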
KCNQ1 APC inh: confirmation of human KCNQ1 potassium channel inhibitors by electrophysiology; shares compounds with KCNQ1 block; KCNQ1-CHO cells, automated patch clamp current; calls only at 10 µM; actives 20% (n = 490); AID 624120;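 active = KCNQ1 current drop exceeding 3 SD of negative control wells, seen in both duplicate runs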;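 also: steady state current during a 2 s step from -80 to +40 mV; negative values mean current inhibition and positive values mean potentiation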
KCNQ2 spec: KCNQ1 inhibitor that also blocks rat KCNQ2 channel; inhibition, % at 10 µM; KCNQ2 cells, FluxOR thallium flux fluorescence; shares compounds with KCNQ1 block; AID 651746; actives 71% (n = 1,600);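 active = mean percent inhibition of the KCNQ2 thallium signal more than 5 SD above the buffer-only control wells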;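 also: KCNQ2 expressed in CHO cells; 0% = buffer control wells and 100% = XE-991 inhibitor control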
KCNQ1 KCNE1 spec: selectivity of KCNQ1 inhibitors: inhibition of human KCNQ1/KCNE1 channel; shares compounds with KCNQ1 block; KCNQ1/KCNE1 cells, FluxOR thallium flux fluorescence; inhibition, % at 10 µM; actives 77% (n = 1,600);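 active = mean percent inhibition of duplicate wells above the buffer-only control mean plus 3 SD of those controls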;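 also: 0% = buffer only wells and 100% = XE-991 inhibitor control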
The depositor's hits bear a star; i = inactive; . = not tested or not shown; + = active, no number. A selection: hits, their analogues and other compounds. The true share with any hit is near 3.8%.

SMILES | KCNQ1 block | hERG rescue | Kir21 block | KCNK9 block | KCNQ1 act | KCNK3 block | KCNQ1 inh valid | CHO Tl flux | KCNQ2 spec | KCNQ1 KCNE1 spec | others
N#Cc1ccc(NC(=S)Nc2ccccc2)cc1 | 7* | -8 | -0.08 | i | i | i | 0 | 0.61 | i | 56%*
Cc1ccc(C(=O)OCC(=O)NCc2cccs2)c(C)c1 | i | -11 | -0.51 | i | i | i | . | . | . | .
c1ccc(-c2nc(N3CCOCC3)sc2-c2ccccc2)cc1 | 8* | -7 | 1.2 | i | i | i | 99* | 0.41 | 100%* | 162%* | KCNQ1 APC inh=i
CC(C)[C@@H]1C=C(C(=O)O)O[C@H](OCCCCO)C1 | i | -7 | -1.5 | i | i | i | . | . | . | .
COC(=O)c1nccnc1C(=O)Nc1ccccc1N1CCOCC1 | i | -1 | 0.02 | i | i | i | . | . | . | .
COc1ccc(NC(=O)C2C3C=CC(C3)C2C(=O)O)cc1 (stereo not given) | i | -7 | 0.62 | i | i | i | . | . | . | .
Cc1ccc(Cl)cc1N1CCN(S(=O)(=O)c2ccc3c(c2)OCCO3)CC1 | 7* | 0 | 0.1 | i | i | i | 113* | 0.4 | 78%* | 128%*
CCOC(=O)c1c(C)n(C)c2cc(Br)c(O)c(O)c12 | 6* | -5 | 0.39 | i | i | i | 0 | 0.5 | 59%* | i
COc1ccc(CC(=O)Nc2cccc(-c3nnc(-c4cccc(C)c4)o3)c2)cc1OC | 10* | -34 | 0.82 | i | i | i | 144* | 0.32* | 132%* | 98%*
O=C(NCCCCc1ccccc1)Nc1cccc(F)c1 | 6* | -15 | -0.53 | i | i | i | 61* | 0.52 | i | 36%*
C=CCNc1sc(C(=O)c2ccccc2)c(N)c1-c1nc2ccccc2s1 | 7* | -6 | 0.77 | i | i | i | 57* | 0.44 | 73%* | 84%*
CCN(CC(O)c1cccc(O)c1)C(=O)C12CC3CC(CC(C3)C1)C2 (stereo not given) | 6* | -6 | -3.2 | i | i | i | 66* | 0.45 | 77%* | 43%*
COc1ccc(C(=O)C2CCCN(Cc3c(F)ccc(F)c3F)C2)c(OC)c1 (stereo not given) | i | -4 | -2.1 | i | i | i | . | . | . | .
O=c1cc(CSc2nc3ccccc3[nH]2)c2ccccc2[nH]1 | i | -13 | 0.89 | i | i | i | . | . | . | .
COc1ccc(-c2cc(C(=O)N3CCN(c4cccc(C)c4C)CC3)c3ccccc3n2)cc1OC | 8* | -29 | -0.68 | i | i | i | 60* | 0.45 | 108%* | 96%*
Cc1cc(S(=O)(=O)NCCC2=CCCCC2)ccc1Br | 7* | -11 | 0.03 | i | i | i | 0 | 0.45 | 68%* | 82%*
COc1cccc(N2CCN(c3ncnc4c3[nH]c3ccccc34)CC2C)c1 (stereo not given) | 12* | -35 | 2 | i | i | . | 142* | 0.32* | 124%* | +
C[C@H]1CN=C(Nc2ccccc2)N1CCCC1CCCCC1 | i | -8 | -0.24 | i | i | i | . | . | . | .
COc1ccc(CCC(C)NCCc2ccc(Cl)cc2Cl)cc1 (stereo not given) | 14* | -20 | -13* | i | i | i | 99* | 0.47 | 96%* | 106%*
CC1CCN(CCCOc2ccc(Br)cc2Cl)CC1 | 7* | -13 | -7.6* | i | i | i | 62* | 0.47 | i | 90%*
CCN(CC)C(=O)c1ccc(COc2ccc(Cl)c(C)c2)o1 | 11* | -13 | -0.8 | i | i | i | 114* | 0.44 | 130%* | 109%* | KCNQ1 APC inh=i
O=C(CO/N=C/c1ccc(OC(F)F)cc1)N1CCc2ccccc21 | i | -4 | -1.7 | i | i | i | . | . | . | .
Cc1ccccc1NC(=S)NCC1CCN(C(C)c2ccccc2)C1 (stereo not given) | i | -13 | -1.5 | i | i | i | . | . | . | .
Cc1cccnc1NC(=O)c1csnn1 | i | -4 | 0.85 | i | i | i | . | . | . | .
CCc1cc(Br)ccc1NC(=S)NCCc1ccccc1 | 6* | -9 | -7.9* | i | i | i | 65* | 0.51 | 59%* | 70%*
SMILES | KCNQ1 block | hERG rescue | Kir21 block | KCNK9 block | KCNQ1 act | KCNK3 block | KCNQ1 inh valid | CHO Tl flux | KCNQ2 spec | KCNQ1 KCNE1 spec | others
Cc1cccc(-c2nc(Nc3ccc(N4CCOCC4)cc3)c3ccccc3n2)c1 | 13* | -8 | 0.64 | i | i | i | 108* | 0.43 | 90%* | 148%* | KCNQ1 APC inh=i
Cc1nn(-c2ccccc2)c2nc(C(F)(F)F)[nH]c(=O)c12 | i | -1 | 1.3 | i | i | i | . | . | . | .
COc1ccc(C)cc1Nc1n[n+](-c2ccccc2)c(-c2ccc(N(C)C)cc2)s1 | 15* | -34 | -1.1 | -7.2* | i | i | + | 0.22* | i | i
CNC(=S)NCc1ccc2[nH]c3c(c2c1)CCCC3 | i | -25 | -0.13 | i | i | i | . | . | . | .
CCC(C(=O)OC)n1cnc2scc(-c3ccc(C)c(C)c3)c2c1=O (stereo not given) | 7* | -6 | 0.23 | i | i | i | 52* | 0.42 | 61%* | i
c1ccc(-c2csc3ncnc(NCC4COc5ccccc5O4)c23)cc1 (stereo not given) | 9* | -11 | 0.76 | i | i | i | 151* | 0.35* | 132%* | +
O=C(O)c1cccc(-n2nc(-c3ccc(Cl)c([N+](=O)[O-])c3)c3ccccc3c2=O)c1 | i | -7 | -1.4 | i | i | i | . | . | . | .
FC(F)(F)c1nc(SCc2ccc(Cl)cc2Cl)n[nH]1 | 6* | -18 | 1.1 | i | i | i | 0 | 0.48 | i | i
